TAAR1 antag: human TAAR1 antagonists, primary screen, Fluo-8 calcium fluorescence, CHO RD-HGA16 cells; Trace amine-associated receptor 1 (Homo sapiens), Q96RJ0; antagonist; inhibition, % at 3 µM; hit rate 1.5% among 360,000;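 active = inhibition above a per-plate cutoff, the mean inhibition of test compounds on that plate plus 3 SD, cut at about 49% in these data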;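 note: 0% = DMSO plus EC80 beta-PEA response and 100% = DMSO alone without agonist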
Target sequence (Q96RJ0 whole entry, looked up): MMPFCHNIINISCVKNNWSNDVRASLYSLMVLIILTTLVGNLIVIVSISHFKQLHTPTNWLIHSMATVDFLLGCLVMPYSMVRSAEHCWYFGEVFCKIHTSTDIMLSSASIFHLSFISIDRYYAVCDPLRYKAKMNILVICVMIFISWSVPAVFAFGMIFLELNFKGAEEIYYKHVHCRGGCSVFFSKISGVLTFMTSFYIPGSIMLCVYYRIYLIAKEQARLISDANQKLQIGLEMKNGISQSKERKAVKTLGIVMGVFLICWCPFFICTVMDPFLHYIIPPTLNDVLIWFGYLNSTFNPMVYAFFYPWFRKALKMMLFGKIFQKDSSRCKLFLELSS
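System: RD-HGA16 CHO cells with stable hTAAR1 and Gα16 | Probe or stimulus: EC80 β-phenethylamine stimulus | Dosing: 3 µM, single point | Times: Dye loading 75 min at 37 °C, then 30 min room temperature | Measured by: Fluo-8 calcium-sensitive fluorescence | Read-out basis: % inhibition of agonist calcium response | Replicates: n of 1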
OXTR potentiator: human OXTR potentiators, primary screen, fluorescence, CHO-OTR cells, Fluo-8 calcium. Fluo-8 calcium fluorescence, potentiator mode; 0% = oxytocin EC15, 100% = EC100. activation, % at 3 µM. hit rate 0.061% among 320,000. Oxytocin receptor (Homo sapiens), P30559;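 active = activation above that plate's cutoff, the mean activation of tested compounds plus 3 SD, cut at about 6.6% in these data, passing the limit was not always enough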;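 note: 100% uses oxytocin at 75 nM as the full agonist control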
Target sequence (P30559 whole entry, looked up): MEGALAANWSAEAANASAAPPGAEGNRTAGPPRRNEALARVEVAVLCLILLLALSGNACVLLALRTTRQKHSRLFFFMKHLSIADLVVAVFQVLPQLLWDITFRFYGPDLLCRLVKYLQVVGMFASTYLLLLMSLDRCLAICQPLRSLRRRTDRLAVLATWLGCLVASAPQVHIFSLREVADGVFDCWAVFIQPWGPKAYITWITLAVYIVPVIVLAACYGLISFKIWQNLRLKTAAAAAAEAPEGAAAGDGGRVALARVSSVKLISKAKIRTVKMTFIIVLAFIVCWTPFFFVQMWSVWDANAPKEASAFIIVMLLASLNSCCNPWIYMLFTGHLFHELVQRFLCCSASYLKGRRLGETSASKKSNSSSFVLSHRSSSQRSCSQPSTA
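System: human OTR in CHO cells; Also added: sub-maximal oxytocin, roughly EC15; Timing: compound 6 min at room temperature before oxytocin, 100 s read; Technique: Fluo-8 intracellular calcium fluorescence, ex 470-495, em 515-575 nm; Controls: oxytocin EC15 low and EC100 high; Replication: singlicate.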
OXTR ag: human OXTR agonists, primary screen, fluorescence, CHO-OTR cells, Fluo-8 calcium | Fluo-8 calcium fluorescence; normalized: DMSO 0%, oxytocin 100% | AID 2435, 2010 | Oxytocin receptor (Homo sapiens), P30559 | activation, % at 3 µM | hit rate 0.32% among 320,000;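 active = activation above the mean of all tested compounds plus 3 SD, cutoff set per screening run, cut at about 20% in these data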;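 note: peak over basal fluorescence ratio from a 100 s FLIPR kinetic read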
V1R ag counter: agonists of human V1a receptor, primary screen, counter-screen for OXTR agonist project, fluorescence, CHO-V1R cells; Vasopressin V1a receptor (Homo sapiens), P37288; AID 2797, 2010; activation, % at 3 µM; Fluo-8 calcium fluorescence, agonist mode; 0% DMSO, 100% 3 nM vasopressin; hit rate 0.25% among 320,000;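 active = activation above the mean activation of all tested compounds plus 3 SD, per screening run, cut at about 20% in these data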;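 note: signal is peak over basal fluorescence ratio across a 100 second FLIPR read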
TAAR1 agonist: human TAAR1 agonists, primary screen, Fluo-8 calcium fluorescence, CHO RD-HGA16 cells. Trace amine-associated receptor 1 (Homo sapiens), Q96RJ0. activation, % at 3 µM. AID 624467, 2012. vehicle wells 0%, saturating PEA agonist 100%. hit rate 0.99% among 360,000;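 active = activation above the mean activation of all test compounds in the run plus 3 SD, cut at about 38% in these data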
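System: CHO RD-HGA16 cells carrying human TAAR1 plus Gα16; Incubation: 17-24 h seeding, 75 min 37 °C dye, 30 min RT; Measured by: Fluo-8 fluorescence, 5 s baseline then 140 s kinetic read; Control set: DMSO and PEA EC100; Replication: single well for each compound.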
TAAR1 nonsel count: nonselective antagonists in TAAR1 counter-screen cells, counter-screen for hTAAR1 antagonist project, cell-based, fluorescence, calcium | shares compounds with TAAR1 antag | counterscreen cell line, antagonist mode | inhibition, % at 3 µM | hit rate 77% among 2,400; in the data active = inhibition above about 22%;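 note: CHO-Ga16 host cells stimulated with ATP at an EC80 level; 0% = agonist EC80 plus vehicle and 100% = vehicle without agonist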
TAAR1 antag conf: human TAAR1 antagonists, retest of hits, confirmation, cell-based, fluorescence | shares compounds with TAAR1 antag | TAAR1-expressing cells, fluorescence antagonist read-out | inhibition, % at 3 µM | hit rate 40% among 2,400 | AID 651785, 2012; in the data active = inhibition above about 49%;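 note: CHO-Ga16 host cells challenged with agonist PEA near its EC80; 0% = agonist at EC80 plus vehicle and 100% = vehicle with no agonist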
Ga16 ag counter: calcium activation in Ga16-expressing cells, counter-screen for TAAR1 antagonist project, cell-based, fluorescence | shares compounds with TAAR1 antag | agonist counterscreen | activation, % at 3 µM | hit rate 18% among 2,400 | AID 651953, 2012; in the data active = activation above about 12%;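 note: 0% = vehicle wells and 100% = saturating stimulus response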
TAAR1 ag counter: TAAR1 activation by candidate antagonists – cell-based, fluorescence, counter-screen for TAAR1 antagonist project. shares compounds with TAAR1 antag. hTAAR1 cell line, agonist mode. activation, % at 3 µM. hit rate 2% among 2,400; in the data active = activation above about 37%;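 note: CHO cells stably expressing TAAR1 with calcium dye readout; 0% = DMSO vehicle and 100% = full agonist response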
An asterisk follows results filed as active. Shown are actives, neighbours in structure and some others; about 2.3% of the full set was active somewhere.

Screening Fc1ccccc1NC(=S)NCCc1ccc(Cl)cc1 returned TAAR1 antag 1 and TAAR1 agonist 0.
Screening CCc1ccc(OCCNC(=O)c2ccccc2SCc2ccc(F)cc2)cc1 returned TAAR1 antag 54*, OXTR potentiator -1, OXTR ag 2, V1R ag counter 3, TAAR1 agonist 15, TAAR1 nonsel count 26*, TAAR1 antag conf 36, Ga16 ag counter 3 and TAAR1 ag counter 2.
CCCCn1c(=O)n(CC(=O)NCc2ccc(C)cc2)c(=O)c2c1nc(CO)n2CCC was read as TAAR1 antag 50*, OXTR potentiator -9, OXTR ag -2, V1R ag counter 0, TAAR1 agonist 11, TAAR1 nonsel count 22*, TAAR1 antag conf 39, Ga16 ag counter 6 and TAAR1 ag counter 4.
For C=CC[C@H](CC(=O)OC(C)(C)C)C(=O)OC[C@H]1CCCN1C(=O)[C@@H](CC=C)CC(=O)N(CCO)Cc1ccccc1 the results were TAAR1 antag 17, OXTR potentiator -10, OXTR ag -2, V1R ag counter -2 and TAAR1 agonist 5.
For COc1cccc(N2CCN(C(=O)CCCCCNc3nc(=S)[nH]c4ccccc34)CC2)c1 the results were TAAR1 antag 59*, OXTR potentiator -11, OXTR ag -3, V1R ag counter 0, TAAR1 agonist 11, TAAR1 nonsel count 19, TAAR1 antag conf 37, Ga16 ag counter 8 and TAAR1 ag counter 11.
CCOC(=O)CSc1c(-c2ccc(Cl)cc2)[nH]c2ccccc12 was read as TAAR1 antag 37, OXTR potentiator -13, OXTR ag -2, V1R ag counter -2 and TAAR1 agonist 0.
`Cc1ccc(C(=O)Nc2c3c(nn2-c2ccccc2)CS(=O)(=O)C3)cc1C` gave TAAR1 antag -10, OXTR potentiator -6, OXTR ag 0, V1R ag counter 0 and TAAR1 agonist 0.
`CC(=O)N1c2ccc(S(=O)(=O)N(C)Cc3ccccc3)cc2CC1C` (centres undefined) gave TAAR1 antag 0, OXTR potentiator -14, OXTR ag 9, V1R ag counter 8 and TAAR1 agonist 10.
For O=C(Cc1ccccc1)N/N=C/C=C/c1ccccc1[N+](=O)[O-] the results were TAAR1 antag 5, OXTR potentiator -7, OXTR ag -2, V1R ag counter 8 and TAAR1 agonist 1.
`COc1ccc(-c2cc(C(=O)N/N=C/c3cc(OC)c(OC)cc3OC)c3ccccc3n2)cc1` gave TAAR1 antag 68*, OXTR potentiator -4, OXTR ag 0, V1R ag counter 0, TAAR1 agonist 9, TAAR1 nonsel count 28*, TAAR1 antag conf 36, Ga16 ag counter 6 and TAAR1 ag counter 3.
Screening COc1ccc(Cc2nnc(NC(=O)Cc3cccs3)s2)cc1OC returned TAAR1 antag 57*, OXTR potentiator -14, OXTR ag -1, V1R ag counter -1, TAAR1 agonist -1, TAAR1 nonsel count 7, TAAR1 antag conf 2, Ga16 ag counter 0 and TAAR1 ag counter 8.
C/C(=N\Nc1cc(C)nc(-c2ccccc2O)n1)c1ccccc1O was read as TAAR1 antag 59*, OXTR potentiator -2, OXTR ag 0, V1R ag counter -1, TAAR1 agonist 6, TAAR1 nonsel count 30*, TAAR1 antag conf 43, Ga16 ag counter 7 and TAAR1 ag counter 3.
Screening CC(=O)CSc1ccc(-c2nc3ccccc3[nH]2)cn1 returned TAAR1 antag 13, OXTR potentiator -2, OXTR ag 1, V1R ag counter 0 and TAAR1 agonist 4.
`COc1ccc(C(=O)Nc2ccc(S(=O)(=O)N3CCOCC3)cc2)cc1` gave TAAR1 antag -4, OXTR potentiator -5, OXTR ag 2, V1R ag counter 1 and TAAR1 agonist 2.
O=C(CN(Cc1ccccc1F)S(=O)(=O)c1ccc(Cl)cc1)NCCC1=CCCCC1 was read as TAAR1 antag 10, OXTR potentiator -4, OXTR ag 0, V1R ag counter 0 and TAAR1 agonist 6.
CCOC(=O)Cc1ccc(Nc2nc(NCc3cccs3)nc3ccsc23)cc1 was read as TAAR1 antag 76*, TAAR1 agonist 6, TAAR1 nonsel count 42*, TAAR1 antag conf 45, Ga16 ag counter 5 and TAAR1 ag counter -1.
Screening O=c1c2ccccc2nc(/C=C/c2cccnc2)n1CCc1ccccc1 returned TAAR1 antag 60*, OXTR potentiator -8, OXTR ag -3, V1R ag counter -1, TAAR1 agonist 7, TAAR1 nonsel count 19, TAAR1 antag conf 27, Ga16 ag counter 3 and TAAR1 ag counter 2.
COc1ccc(N2CCN(C(=O)c3cc4c(C)nc5ccccc5c4o3)CC2)cc1 was read as TAAR1 antag 62*, OXTR potentiator -15, OXTR ag 3, V1R ag counter 5, TAAR1 agonist 4, TAAR1 nonsel count 37*, TAAR1 antag conf 51*, Ga16 ag counter 12* and TAAR1 ag counter 10.
`C=CC[C@H](CC(=O)N[C@H](CO)Cc1ccccc1)C(=O)N[C@@H](COC(=O)[C@@H](CC=C)CC(=O)OC(C)(C)C)Cc1c[nH]c2ccccc12` gave TAAR1 antag 63*, OXTR potentiator -8, OXTR ag 0, V1R ag counter 1, TAAR1 agonist 23, TAAR1 nonsel count 30*, TAAR1 antag conf 37, Ga16 ag counter 4 and TAAR1 ag counter 4.
`COc1ccc(Nc2nc(C(=O)N3CCc4cc(OC)c(OC)cc4C3)cs2)cc1` gave TAAR1 antag 57*, OXTR potentiator -1, OXTR ag -2, V1R ag counter -1, TAAR1 agonist 2, TAAR1 nonsel count 22*, TAAR1 antag conf 32, Ga16 ag counter 5 and TAAR1 ag counter 0.
For CC(C)Oc1ccccc1-c1cc(C(=O)N/N=C/c2cccnc2)c2ccccc2n1 the results were TAAR1 antag 50*, OXTR potentiator -3, OXTR ag 1, V1R ag counter 0, TAAR1 agonist 9, TAAR1 nonsel count 21, TAAR1 antag conf 30, Ga16 ag counter 6 and TAAR1 ag counter 5.

Bioassay records (PubChem)
